Bioassay records deposited in PubChem BioAssay by several laboratories.
Jurkat viability: cytotoxicity toward Jurkat T cells, primary screen, cytotoxicity control, cell-based, Jurkat E6.1, 60K MLSMR library. 56,000 tested, 1.2% active. AID 463, 2006. Jurkat E6.1 viability, ATP luminescence, 48 h. inhibition, % at 4 µM;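 active = inhibition above the mean inhibition of all tested compounds plus 3 SD, cut at about 28% in these data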
HEK293 NFkB inh: inhibitors of PMA/ionomycin-induced NF-kB reporter, primary screen, antigen receptor NF-kB inhibitor project, cell-based, HEK-293 luciferase reporter, luminescence | HEK-293 NF-kB luciferase reporter | inhibition, % at 3 µM | 62,000 tested, 0.21% active;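 active = inhibition above the mean of all tested compounds plus 3 SD, cut at about 40% in these data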
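Timing: 1 h pretreatment, 16 h stimulation, 37 °C; system: HEK-293 cells with stable firefly luciferase reporter driven by four HIV NF-kB elements; doses: 3 µM once, 0.30% DMSO; measured by: luciferase luminescence; control set: DMSO and 10 µM reference inhibitor; repeats: single test; reagent: PMA plus ionomycin mix as NF-kB-activating stimulus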
Her2 expr inh: inhibitors of Her2 protein expression, primary screen, SKBR-3 cells, AlphaScreen, 66K library; Receptor tyrosine-protein kinase erbB-2 (Homo sapiens), P04626; SKBR-3 HER2 protein level, 18-24 h; hits give low values; HER2 level % of control, % at 10 µM; 65,000 tested, 0.69% active; AID 645, 2007;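 active = HER2 level under 5% of the carrier-only control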;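 also: lower value means stronger loss of Her2 protein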
Target sequence (P04626 whole entry, looked up): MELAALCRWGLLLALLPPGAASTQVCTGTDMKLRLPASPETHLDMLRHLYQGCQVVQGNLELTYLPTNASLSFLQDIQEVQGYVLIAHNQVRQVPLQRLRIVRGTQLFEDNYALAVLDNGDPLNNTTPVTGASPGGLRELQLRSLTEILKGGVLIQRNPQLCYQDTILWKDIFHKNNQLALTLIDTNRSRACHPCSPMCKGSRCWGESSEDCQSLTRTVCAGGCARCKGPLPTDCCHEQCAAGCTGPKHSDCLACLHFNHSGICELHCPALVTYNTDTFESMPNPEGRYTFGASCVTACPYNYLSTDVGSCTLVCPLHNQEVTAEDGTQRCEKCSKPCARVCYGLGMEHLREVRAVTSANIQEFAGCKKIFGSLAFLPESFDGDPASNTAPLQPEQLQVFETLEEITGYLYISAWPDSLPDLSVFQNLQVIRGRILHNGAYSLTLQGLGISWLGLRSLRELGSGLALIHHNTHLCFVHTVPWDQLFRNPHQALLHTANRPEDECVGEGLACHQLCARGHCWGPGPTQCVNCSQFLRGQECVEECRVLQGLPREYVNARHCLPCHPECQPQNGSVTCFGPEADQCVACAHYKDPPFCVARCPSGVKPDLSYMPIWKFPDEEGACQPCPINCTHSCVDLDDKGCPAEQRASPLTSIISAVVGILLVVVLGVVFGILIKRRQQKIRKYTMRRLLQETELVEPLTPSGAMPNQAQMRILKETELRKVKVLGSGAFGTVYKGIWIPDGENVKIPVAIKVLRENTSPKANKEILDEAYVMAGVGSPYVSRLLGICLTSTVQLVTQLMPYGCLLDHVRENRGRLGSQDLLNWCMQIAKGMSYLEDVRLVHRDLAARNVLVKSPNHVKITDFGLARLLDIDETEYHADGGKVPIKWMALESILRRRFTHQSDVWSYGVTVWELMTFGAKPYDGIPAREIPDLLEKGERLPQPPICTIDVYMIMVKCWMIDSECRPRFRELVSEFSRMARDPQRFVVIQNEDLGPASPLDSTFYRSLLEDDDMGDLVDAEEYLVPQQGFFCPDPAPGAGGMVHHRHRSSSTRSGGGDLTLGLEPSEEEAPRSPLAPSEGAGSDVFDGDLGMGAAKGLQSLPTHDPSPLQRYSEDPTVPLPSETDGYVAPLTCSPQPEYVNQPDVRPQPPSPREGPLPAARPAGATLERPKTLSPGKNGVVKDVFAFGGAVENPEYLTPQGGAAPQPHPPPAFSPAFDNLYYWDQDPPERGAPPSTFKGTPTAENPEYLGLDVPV
SK-BR-3 tox 24h: SK-BR-3 proliferation inhibitors, primary screen, cell-based, human, 24 h; SK-BR-3 viability, CellTiter-Glo ATP luminescence; hits give low values; viability, % at 10 µM; 41,000 tested, 0.47% active;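 active = viability at or below the median of all test compounds minus 3 SD, in both replicates if run twice, cut at about 45% in these data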
Htt clearance: clearance of mutant huntingtin inclusions, primary screen, imaging, HeLa Exon1htt(103Q)mCFP, confocal imaging; inhibition, % at 1.5 µM; 47,000 tested, 0.42% active; aggregate imaging; zero = plate's median compound well;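 active = inhibition of aggregate fluorescence above about 70%, also judged a hit by eye on the cell image, limit read from the data, passing the limit was not always enough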;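 also: cells exposed to compound for three days before fixation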
A number is an active result; i = inactive; nt = no result shown. Only some compounds are listed: those with a hit (about 1.9% of all), similar ones and a draw of the others.

SMILES | Jurkat viability | HEK293 NFkB inh | Her2 expr inh | SK-BR-3 tox 24h | Htt clearance
O=C(Nc1nc2n(n1)C(c1ccc(Cl)cc1)CC(c1ccc(Cl)cc1)N2)c1ccco1 (configuration not stated) | i | i | i | i | i
O=C(NCC(=O)N(CCc1ccccc1)C(C(=O)NC1CCCC1)c1cccnc1)c1ccco1 (configuration not stated) | i | i | -19 | i | nt
O=C(Nc1nnc(-c2ccco2)s1)c1ccccc1 | i | i | i | nt | nt
Cc1nn(-c2ccccc2)c2sc(C(=O)C(C#N)c3ccccn3)cc12 (configuration not stated) | i | i | i | nt | nt
C#CCOC(=O)c1ccccc1C(=O)n1nnc2ccccc21 | i | i | i | i | nt
CC1CCN(S(=O)(=O)c2cccc(C(=O)O)c2)CC1 | nt | nt | nt | nt | i
COc1cccc(C(=O)Nc2nc3c(s2)CN(C)CC3)c1 | nt | nt | nt | nt | i
CCn1c(-c2ccc(N)cc2)nc2ccccc21 | i | i | i | nt | i
Cn1cc(/C=N/n2cnc3scc(-c4ccccc4)c3c2=O)c2ccccc21 | 41 | i | i | nt | nt
CC(C)c1nnc(NC(=O)CCS(=O)(=O)c2nc(-c3cccs3)cc(C(F)(F)F)n2)s1 | i | i | -19 | i | i
O=C(CCn1c(=O)oc2ccccc21)N(Cc1ccccc1)c1ccccn1 | i | i | i | i | 72.8
COC(=O)Nc1ccc(S(=O)(=O)N2c3ccccc3CCC2C)cc1 (configuration not stated) | 92 | i | i | nt | nt
CCN(CC)c1ccc2cc(-c3nc4ccccc4[nH]3)c(=O)oc2c1 | i | i | i | 42 | i
O=C1CC(c2ccco2)Cc2nc(Nc3nc(-c4ccccc4)c4ccccc4n3)ncc21 (configuration not stated) | i | i | i | i | i
CC(=O)Nc1ccc(S(=O)(=O)N2CCCc3ccccc32)cc1 | 82 | i | i | i | i
Oc1c(C(Nc2nc3ccccc3s2)c2ccco2)ccc2cccnc12 (configuration not stated) | 62.1 | 70.9 | i | nt | nt
CCOCCCNC(=O)C(c1ccc(OC)cc1)N(Cc1ccc2c(c1)OCO2)C(=O)CNC(C)=O (configuration not stated) | nt | i | -22 | i | i
CCCCCCn1c(NCC)nc2c1c(=O)n(C)c(=O)n2C | 78 | i | i | i | i
Cc1ccc2c(c1)CCCN2C(=O)c1ccoc1C | i | i | -29 | i | nt
C#CCOC(=O)CCC(=O)Nc1cc(OC)nc(OC)n1 | i | i | i | i | nt
CCN(CC)C(=O)c1cc(-c2ccc(Br)cc2)on1 | i | i | i | i | i
Cc1c(CCC#N)c(N2CCCCC2)n2c(nc3ccccc32)c1C#N | nt | nt | i | i | nt
Cc1onc(-c2ccccc2)c1C(=O)Nc1cc(C(F)(F)F)ccc1N1CCOCC1 | 87 | i | i | nt | nt
CC(C)(C)C(=O)NC1CCN(C(=O)N2CCCC2)CC1 | i | i | i | nt | 99
COc1ccc(OC)c(S(=O)(=O)N2CCCc3ccccc32)c1 | i | i | i | nt | i
SMILES | Jurkat viability | HEK293 NFkB inh | Her2 expr inh | SK-BR-3 tox 24h | Htt clearance
Cc1cccc(-n2ncc3c(NCc4ccccn4)ncnc32)c1 | i | i | i | nt | i
CCc1nnc(NC(=O)c2ccc(S(=O)(=O)N(CC)Cc3ccccc3)cc2)o1 | 98 | i | i | i | nt
Cc1ccc(CC2CC(=O)N(c3nc4ccccc4n3C)C2=O)cc1 (configuration not stated) | nt | nt | nt | nt | i
CCc1ccc(Nc2cc(=O)n(C3CCCCC3)c(=O)[nH]2)cc1 | i | i | i | i | nt
CC(=O)Nc1nonc1NC(C)=O | i | i | i | i | nt
N#Cc1nc(N2CCCCC2)nc(N2CCOCC2)n1 | 42.5 | i | nt | i | nt
O=C(Cn1nnc(-c2ccccc2Cl)n1)N1CCN(S(=O)(=O)c2ccc(Cl)cc2)CC1 | i | i | i | nt | 76
COc1ccc(OC)c(C2CC(=O)c3c([nH]c(C(=O)OCC4CCCO4)c3C)C2)c1 (configuration not stated) | i | i | i | nt | i
O=C(CN1C(=O)NC2(CCc3ccccc32)C1=O)c1ccc2c(c1)OCCO2 (configuration not stated) | i | i | i | nt | nt
COc1cc(C2CC(=O)c3c([nH]c(C(=O)OCCOC(C)C)c3C)C2)cc(OC)c1OC (configuration not stated) | 43 | i | i | nt | i
O=C(CCCCn1c(=O)c2ccccc2n(Cc2ccc(F)cc2)c1=O)NCc1ccco1 | 37 | i | i | i | i
O=C(NCc1cccnc1)NC1(C(F)(F)F)Oc2ccc(Cl)cc2O1 (configuration not stated) | 44.7 | i | i | nt | i
Clc1cccc(-c2nnc(-c3ccccc3)o2)c1 | i | i | -8.2 | 18 | i
COc1ccc(-c2nnc(NC(=O)c3ccccc3C)o2)cc1 | 43 | i | i | nt | nt
Cc1ccccc1OCCCC(=O)Nc1nccs1 | nt | i | -20 | nt | nt
CCCCn1c(SCC(=O)Nc2cc(NC(=O)c3ccco3)ccc2C)nc2ccccc2c1=O | i | i | -15.9 | i | i
CCCNc1nc2c(c(=O)n(C)c(=O)n2C)n1CCc1ccccc1 | i | i | i | i | i
Cc1nonc1NC(=O)OC1CCCCC1 | i | i | i | i | nt
COc1ccc(OC)c(S(=O)(=O)Nc2cc(OC)c(Cl)cc2OC)c1 | i | i | i | i | i
CN1CCc2c(sc3ncn4nc(-c5ccccc5O)nc4c23)C1 | nt | nt | i | i | nt
COC(=O)c1ccc(Oc2cc(C)nc(SC)n2)cc1 | 65 | i | i | i | i
CCOC(=O)C1=C(C)NC(SCC(=O)Nc2cc(C)on2)=C(C#N)C1c1cccs1 (configuration not stated) | i | i | i | i | i
CCC(C)(C)n1nnnc1C(c1cc(OC)ccc1OC)N1CCC(C(N)=O)CC1 (configuration not stated) | nt | nt | nt | nt | i
Oc1c(CN2CCCCC2)cc(COCc2ccccc2)c2cccnc12 | 34 | i | i | nt | nt
CC(=O)c1cc2c(cc1NS(=O)(=O)c1ccc(C)cc1)OCCO2 | 76 | i | i | i | i
SMILES | Jurkat viability | HEK293 NFkB inh | Her2 expr inh | SK-BR-3 tox 24h | Htt clearance
Cn1c(=O)c2c(SCc3ccccc3)nc(-c3ccco3)nc2n(C)c1=O | i | i | i | nt | nt
O=c1cc(Nc2ccc3c(c2)OCCO3)[nH]c(=O)n1C1CCCCC1 | 59 | i | i | i | nt
O=S(=O)(c1ccc(S(=O)(=O)N2CCCC2)cc1)N1CCCCCC1 | i | i | i | i | i
CC12CCCCC1(O)[N+](=O)C1=C(CCCC1)N2[O-] (configuration not stated) | i | i | -17.4 | i | nt
CCc1nnc(NC(=O)CSc2nnc(-c3ccc(O)cc3)n2-c2ccccc2)s1 | i | i | i | nt | nt
CC(C)N(Cc1nc(-c2ccccc2)no1)C(=O)CCCN1C(=O)c2ccccc2C1=O | i | i | i | i | i
COc1ccc(C2C=C(c3ccc(Cl)cc3)Nc3nc(NC(C)=O)nn32)cc1 (configuration not stated) | nt | nt | i | i | i
